This is an account of results in ChEMBL document CHEMBL1641417, “Cytotoxicity and topoisomerase I/II inhibition of glycosylated 2-phenyl-indoles, 2-phenyl-benzo[b]thiophenes and 2-phenyl-benzo[b]furans” (Bioorg Med Chem, 2011).

Test [1] deals with MCF7. Put plainly: Cytotoxicity against human MCF7 cells at 25 uM after 72 hrs by MTS assay. A general note: Tetrazolium assays rely on reduction of a dye to a coloured formazan, in cell work by metabolically active cells.
For test [2], the target named is T1, DNA topoisomerase 1 (Homo sapiens) (UniProt P11387).
T1 sequence (whole entry): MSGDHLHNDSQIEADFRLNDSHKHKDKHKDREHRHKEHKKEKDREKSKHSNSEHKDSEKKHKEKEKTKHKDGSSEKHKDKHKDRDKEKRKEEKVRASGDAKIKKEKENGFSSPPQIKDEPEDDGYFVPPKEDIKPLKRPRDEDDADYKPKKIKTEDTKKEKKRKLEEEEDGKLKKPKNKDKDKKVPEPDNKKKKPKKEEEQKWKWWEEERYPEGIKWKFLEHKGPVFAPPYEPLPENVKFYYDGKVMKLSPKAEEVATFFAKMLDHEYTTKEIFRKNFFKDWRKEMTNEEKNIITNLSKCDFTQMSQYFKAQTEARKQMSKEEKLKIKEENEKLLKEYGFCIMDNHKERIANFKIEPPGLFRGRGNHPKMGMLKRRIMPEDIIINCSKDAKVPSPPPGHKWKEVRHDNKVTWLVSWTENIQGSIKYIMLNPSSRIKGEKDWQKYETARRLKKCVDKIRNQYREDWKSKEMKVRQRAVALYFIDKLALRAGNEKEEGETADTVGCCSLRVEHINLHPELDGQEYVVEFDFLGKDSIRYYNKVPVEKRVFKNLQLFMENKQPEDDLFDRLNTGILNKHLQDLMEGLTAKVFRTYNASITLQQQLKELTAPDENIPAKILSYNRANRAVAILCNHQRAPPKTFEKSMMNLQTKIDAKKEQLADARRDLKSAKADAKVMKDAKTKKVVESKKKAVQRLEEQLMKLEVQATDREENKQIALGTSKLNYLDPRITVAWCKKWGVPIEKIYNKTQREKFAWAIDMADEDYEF
Put plainly: Inhibition of human recombinant DNA topoisomerase 1-mediated DNA cleavage assessed as decrease in relaxation of supercoiled plasmid substrate DNA at 100 uM after 30 mins by agarose gel electrophoresis.

For test [3], the system named is HepG2. Nature of the test: Cytotoxicity against human HepG2 cells after 72 hrs by MTS assay. Conditions: HepG2, 72 h.
In test [4] the target is DNA topoisomerase 2-alpha (Homo sapiens) (UniProt P11388). Put plainly: Inhibition of human recombinant DNA topoisomerase 2alpha-mediated DNA cleavage assessed as decrease in relaxation of supercoiled plasmid substrate DNA at 20 uM after 30 mins by agarose gel electrophoresis.
In test [5] the test system is HT-29. Nature of the test: Cytotoxicity against human HT-29 cells assessed as cell viability at 25 uM after 72 hrs by MTS assay. Conditions: HT-29, 72 h.
The test system of test [6] is MCF7. Put plainly: Cytotoxicity against human MCF7 cells assessed as cell viability at 25 uM after 72 hrs by MTS assay. Conditions: MCF7, 72 h.
Test [7] addresses DNA topoisomerase 2-alpha (Homo sapiens) (UniProt P11388). Put plainly: Induction of poisoning activity in human recombinant DNA topoisomerase 2alpha assessed as enhancement of in relaxation of supercoiled plasmid substrate DNA at 100 uM after 30 mins by agarose gel electrophoresis. The method, boiled down: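 For topo IIα cleavage, 0.25 µg supercoiled pRYG was incubated with 4 units of human topoisomerase IIα (p170) in Tris buffer with 2 mM ATP and 10 mM MgCl2 for 30 min at 37 °C. Workup was SDS stop, proteinase K, extraction and agarose electrophoresis. Poisoning was judged by appearance of a linear DNA band.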

In test [8] the target is T1, DNA topoisomerase 1 (Homo sapiens). Nature of the test: Inhibition of human recombinant DNA topoisomerase 1-mediated DNA cleavage assessed as decrease in relaxation of supercoiled plasmid substrate DNA at 40 uM after 30 mins by agarose gel electrophoresis.
For test [9], the target named is DNA topoisomerase 2-alpha (Homo sapiens) (UniProt P11388). Put plainly: Inhibition of human recombinant DNA topoisomerase 2alpha-mediated DNA cleavage assessed as decrease in relaxation of supercoiled plasmid substrate DNA at 100 uM after 30 mins by agarose gel electrophoresis.
In test [10] the test system is Nucleic Acid. Nature of the test: Binding affinity to DNA by ethidium bromide staining-based FID assay. Also noted: concentration or dose not given beside the values.
The test system of test [11] is HT-29. Put plainly: Cytotoxicity against human HT-29 cells after 72 hrs by MTS assay. Conditions: HT-29, 72 h.
Test [12] in a line: Cytotoxicity against mouse NIH/3T3 cells after 3 days by MTS assay. The format is cell-based. Conditions: NIH3T3, 72 h. The method, boiled down:
(§1)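 Non-tumour cells were CRL-7761 human skin, Vero monkey kidney (DMEM high glucose, 5% FBS, 10 mM HEPES) and NIH/3T3 mouse (DMEM, 10% calf serum). Cells were seeded, left 24 h, then switched to serum-free DMEM-F12 with albumin, transferrin and insulin, with or without compound. Exposure was 3 days at 37 °C.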

Test [13] in a line: Cytotoxicity against human CRL7761 cells after 3 days by MTS assay. The format is cell-based. Conditions: 72 h. The method, boiled down: as §1
Test [14] relates to Vero. Nature of the test: Cytotoxicity against african green monkey Vero cells after 3 days by MTS assay. The format is cell-based. Conditions: Chlorocebus sabaeus, 72 h. The method, boiled down:
as §1

For test [15], the system named is HepG2. Nature of the test: Cytotoxicity against human HepG2 cells assessed as cell viability at 25 uM after 24 hrs by MTS assay. The format is functional. Conditions: HepG2, 24 h, read-out: Activity.
The test system of test [16] is HepG2. Put plainly: Cytotoxicity against human HepG2 cells at 25 uM after 72 hrs by MTS assay.
For test [17], the system named is HT-29. Nature of the test: Cytotoxicity against human HT-29 cells at 25 uM after 72 hrs by MTS assay.
In test [18] the target is T1, DNA topoisomerase 1 (Homo sapiens). Nature of the test: Induction of poisoning activity in human recombinant DNA topoisomerase 1 assessed as enhancement of in relaxation of supercoiled plasmid substrate DNA at 100 uM after 30 mins by agarose gel electrophoresis. In a few lines:
(§2)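 In the topo I cleavage (poison) assay, the relaxation format was used with 6 units of enzyme for 30 min at 37 °C. Reactions were stopped with SDS, digested with proteinase K and CIA-extracted. DNA was run on 1% agarose with and without ethidium bromide. Poisoning was scored by the presence of the nicked open-circular band, referenced to camptothecin.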

The subject of test [19] is MCF7. Nature of the test: Cytotoxicity against human MCF7 cells after 72 hrs by MTS assay. Conditions: MCF7, 72 h.
For test [20], the target named is DNA topoisomerase 2-alpha (Homo sapiens) (UniProt P11388). Put plainly: Inhibition of human recombinant DNA topoisomerase 2alpha-mediated DNA cleavage assessed as decrease in relaxation of supercoiled plasmid substrate DNA at 40 uM after 30 mins by agarose gel electrophoresis.
The target of test [21] is T1, DNA topoisomerase 1 (Homo sapiens). Nature of the test: Induction of poisoning activity in human recombinant DNA topoisomerase 1 assessed as enhancement of in relaxation of supercoiled plasmid substrate DNA at 25 to 50 uM after 30 mins by agarose gel electrophoresis. The method, boiled down:
as §2

Test [22] shares this target. Put plainly: Induction of poisoning activity in human recombinant DNA topoisomerase 1 assessed as enhancement of in relaxation of supercoiled plasmid substrate DNA at 75 to 100 uM after 30 mins by agarose gel electrophoresis. The method, boiled down:
as §2

The subject of test [23] is MCF7. Nature of the test: Cytotoxicity against human MCF7 cells assessed as cell viability at 20 uM after 72 hrs by MTS assay. Conditions: MCF7, 72 h, read-out: Activity.
Test [24] relates to HepG2. Nature of the test: Cytotoxicity against human HepG2 cells assessed as cell viability at 16 uM after 72 hrs by MTS assay. Conditions: HepG2, 72 h, read-out: Activity.
The subject of test [25] is HT-29. Put plainly: Cytotoxicity against human HT-29 cells assessed as cell viability at 20 uM after 24 hrs by MTS assay. Conditions: HT-29, 24 h, read-out: Activity. The format is functional.
Test [26] has as its target T1, DNA topoisomerase 1 (Homo sapiens). Put plainly: Inhibition of human recombinant DNA topoisomerase 1-mediated DNA cleavage assessed as decrease in relaxation of supercoiled plasmid substrate DNA at 5 uM after 30 mins by agarose gel electrophoresis.
For test [27], the system named is HepG2. Nature of the test: Cytotoxicity against human HepG2 cells assessed as cell viability at 25 uM after 72 hrs by MTS assay. Conditions: HepG2, 72 h.

Calls of active or inactive are those of the source. The rule behind the calls is not given here.

Sequence of DNA topoisomerase 2-alpha (Homo sapiens) (P11388 whole entry): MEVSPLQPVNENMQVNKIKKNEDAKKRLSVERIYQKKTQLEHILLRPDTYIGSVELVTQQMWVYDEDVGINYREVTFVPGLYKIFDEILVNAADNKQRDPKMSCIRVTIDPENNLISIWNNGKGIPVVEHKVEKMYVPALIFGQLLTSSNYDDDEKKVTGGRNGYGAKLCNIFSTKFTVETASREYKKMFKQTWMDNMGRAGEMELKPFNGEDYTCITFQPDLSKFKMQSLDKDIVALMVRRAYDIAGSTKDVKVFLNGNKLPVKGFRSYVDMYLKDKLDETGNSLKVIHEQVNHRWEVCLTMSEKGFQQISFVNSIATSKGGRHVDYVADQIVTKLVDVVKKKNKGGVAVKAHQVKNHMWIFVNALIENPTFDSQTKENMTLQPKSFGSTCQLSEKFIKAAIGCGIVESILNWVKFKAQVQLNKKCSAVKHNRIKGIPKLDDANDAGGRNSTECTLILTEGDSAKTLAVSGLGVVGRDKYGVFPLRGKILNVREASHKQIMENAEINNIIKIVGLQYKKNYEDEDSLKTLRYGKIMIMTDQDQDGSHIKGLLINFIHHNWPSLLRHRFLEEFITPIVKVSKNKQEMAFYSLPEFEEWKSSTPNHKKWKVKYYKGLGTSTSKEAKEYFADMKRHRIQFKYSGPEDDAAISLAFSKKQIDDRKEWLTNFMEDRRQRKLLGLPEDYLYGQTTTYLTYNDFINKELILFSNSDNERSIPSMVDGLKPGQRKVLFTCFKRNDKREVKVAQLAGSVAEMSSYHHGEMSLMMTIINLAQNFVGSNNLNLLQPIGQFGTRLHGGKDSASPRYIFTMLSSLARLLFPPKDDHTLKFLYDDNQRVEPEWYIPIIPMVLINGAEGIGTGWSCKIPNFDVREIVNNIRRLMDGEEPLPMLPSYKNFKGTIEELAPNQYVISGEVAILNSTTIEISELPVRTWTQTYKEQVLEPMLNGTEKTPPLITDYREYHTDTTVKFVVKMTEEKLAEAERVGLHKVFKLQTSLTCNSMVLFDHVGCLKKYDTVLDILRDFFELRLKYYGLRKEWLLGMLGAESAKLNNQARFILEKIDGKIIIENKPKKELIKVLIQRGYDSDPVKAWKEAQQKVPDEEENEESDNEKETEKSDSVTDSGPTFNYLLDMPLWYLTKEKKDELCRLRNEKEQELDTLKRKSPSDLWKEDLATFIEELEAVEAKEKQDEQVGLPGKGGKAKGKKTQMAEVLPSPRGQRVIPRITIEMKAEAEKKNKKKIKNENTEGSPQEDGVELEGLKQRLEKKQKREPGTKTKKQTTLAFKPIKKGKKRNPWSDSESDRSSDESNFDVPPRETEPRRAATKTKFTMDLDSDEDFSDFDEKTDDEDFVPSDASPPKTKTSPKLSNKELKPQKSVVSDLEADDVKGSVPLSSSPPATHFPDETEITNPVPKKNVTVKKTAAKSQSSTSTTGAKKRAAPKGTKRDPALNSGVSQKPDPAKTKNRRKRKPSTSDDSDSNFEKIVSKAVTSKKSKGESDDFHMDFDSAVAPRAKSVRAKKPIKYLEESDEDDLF

Broadly, the inhibition is the drop in the measured response relative to a control, in per cent. As usually defined, the IC50 is the concentration that gives 50% inhibition. For `Cc1ccc(S(=O)(=O)n2c(-c3ccccc3)c(C#CCO[C@H]3C[C@H](N)[C@@H](O)[C@H](C)O3)c3ccccc32)cc1`, the Activity in test [1] worked out at 100%; in test [10], 49.7%; in test [16] it was 100%; in test [17], 100%. Further, the inhibition in [2] worked out at 92.8%; in test [9], 103%. The IC50 was 7.7 µM in test [3]; 7.3 µM in [11]; 5.8 µM in test [12]; 24.3 µM in test [13]; 11.6 µM in test [14]; 4.7 µM in test [19]. Also, the inhibition result in test [4] and in [8] was “inactive” each time. Besides, the viability at 25 µM in test [5], in test [6] and in test [15] was below 1% throughout. Also, the result in [7] and in [18] was inactive. The inhibition result in test [20] is “Active”.
On to `C[C@@H]1O[C@@H](OCC#Cc2c(-c3ccccc3)oc3ccccc23)C[C@H](N)[C@@H]1O`, for which the Activity in test [1] was determined as 100%; in [10], 62%; in [16], 100%; in test [17], 100%. Further, the inhibition in [2] amounted to 77.8%; in test [9], 6.5%. The IC50 came out at 3.2 µM in [3]; 5.2 µM in [11]; 4.8 µM in test [12]; 16.7 µM in [13]; 5.7 µM in test [14]; 6.6 µM in [19]. In addition, the inhibition result in [4] and in test [8] was “inactive” in each case. Also, the viability at 25 µM in test [5], in test [6] and in test [15] was below 1% throughout. For the same molecule, the outcome in [7] and in test [18] was inactive.
In the case of `Cc1ccc(S(=O)(=O)n2c(-c3ccccc3)c(C#CCO[C@H]3C[C@H](N)[C@H](O)[C@H](C)O3)c3ccccc32)cc1`, the Activity came out at 100% in test [1], 47.9% in [10], 100% in test [16] and 100% in test [17]. Also, the figures for the inhibition in test [2] and in test [9] were 80.1% and 101%, respectively. Further, the IC50 in test [3] is 5.9 µM; in test [11], 6.3 µM; in [12], 5 µM; in test [13] it was 16.5 µM; in [14] it was 10.2 µM; in [19], 4.8 µM. The inhibition result in [4] and in [8] was “inactive” in each case. The viability at 25 µM in test [5], in test [6] and in test [15] was below 1% each time. In addition, the result in test [7], in test [21], in [18] and in test [22] was inactive. In addition, the inhibition entry in test [20] was “Active”.
For the molecule `COc1cccc2c1C(=O)c1c(O)c3c(c(O)c1C2=O)C[C@@](O)(C(C)=O)C[C@@H]3O[C@H]1C[C@H](N)[C@H](O)[C@H](C)O1` [DAUNORUBICIN], the results for the viability at 20 µM in [23] and in test [25] were 2% and 11%, respectively. Moreover, the 50% inhibitory concentration (IC50) stood at 0.7 µM in [3]; 0.4 µM in test [11]; 1.8 µM in [12]; 10.5 µM in test [13]; 2.5 µM in test [14]; 5.5 µM in test [19]. In test [4], the inhibition result was “inactive”. The viability at 25 µM in [5] stood at 11%; in test [27], 2%. In addition, the viability at 16 µM in test [24] was determined as 2%. Besides, the inhibition result in test [26] was “Active”.
Turning to `Cc1ccc(S(=O)(=O)n2c(-c3ccccc3)c(C#CCO[C@H]3CC[C@H](N)[C@H](C)O3)c3ccccc32)cc1`, the Activity was determined as 100% in test [1], 38.6% in [10], 100% in test [16] and 100% in [17]. Besides, the inhibition stood at 43.2% in test [2] and 86.2% in [9]. The IC50 turned out to be 9.5 µM in test [3]; 5.4 µM in test [11]; 4.9 µM in test [12]; 17.5 µM in test [13]; 10.1 µM in test [14]; 5.1 µM in [19]. The inhibition entry in [4] was “inactive”. In addition, the viability at 25 µM in test [5], in test [6] and in [15] was below 1% each time. Moreover, the outcome in test [7] and in test [18] was inactive. The inhibition entry in test [20] is “Active”.
Turning to `COc1cccc2c1C(=O)c1c(O)c3c(c(O)c1C2=O)C[C@@](O)(C(=O)CO)C[C@@H]3O[C@H]1C[C@H](N)[C@H](O)[C@H](C)O1` [DOXORUBICIN], the viability at 20 µM in [23] amounted to 47%; in test [25], 43%. Further, the IC50 in test [3] is 1 µM; in [11] it was 0.6 µM; in test [12], 3.5 µM; in [13], above 25 µM; in test [14], 10.4 µM; in test [19], 16.8 µM. Besides, the inhibition result in [4] is “inactive”. Also, the viability at 25 µM in [5] amounted to 43%; in [15], 8%. In test [24], the viability at 16 µM amounted to 8%. For the same molecule, in test [7], the result was inactive. Also, the inhibition result in [26] is “Active”.
